FGF22 binding: binders of recombinant human FGF22 by thermal shift; Q9HCT0; 340,000 compounds, 1.5% hits; SYPRO orange fluorescence; percent of sucrose octasulfate shift, DMSO zero; activity (Tm shift, normalised), % at 9.99 µM;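 active = mean Tm shift, scaled 0 neutral to 100 positive control, at about 1.3% or above, every replicate too, limit read from the data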
Target sequence (Q9HCT0 whole entry, looked up): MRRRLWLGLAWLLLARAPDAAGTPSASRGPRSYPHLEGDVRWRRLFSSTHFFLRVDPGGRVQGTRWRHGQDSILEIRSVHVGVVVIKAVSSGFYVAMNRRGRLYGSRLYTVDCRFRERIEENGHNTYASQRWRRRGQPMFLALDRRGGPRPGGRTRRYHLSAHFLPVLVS
E-sel inducer: E-selectin induction on HUVECs; P16581; HUVEC E-selectin immunofluorescence imaging; normalized: neutral wells 0, TNF-alpha wells 100; activation, % at 7.58 µM; 260,000 compounds, 0.37% hits;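 active = mean E-selectin-positive cell signal at least 10% of the positive control, reached in at least 60% of replicates, without over 20% cell loss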
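Test system: HUVEC; input: 3,000 HUVEC/well; measured by: immunofluorescence imaging; read-out: % PE-positive cells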
SIRT5 inh: blocks human SIRT5 desuccinylation of peptide | inhibition, % at 15 µM | 330,000 compounds, 1.1% hits | Q9NXA8 | Purified SirT5, succinyl-peptide AMC, trypsin-coupled fluorescence; in the data active = inhibition above about 15%
Target sequence (Q9NXA8 whole entry, looked up): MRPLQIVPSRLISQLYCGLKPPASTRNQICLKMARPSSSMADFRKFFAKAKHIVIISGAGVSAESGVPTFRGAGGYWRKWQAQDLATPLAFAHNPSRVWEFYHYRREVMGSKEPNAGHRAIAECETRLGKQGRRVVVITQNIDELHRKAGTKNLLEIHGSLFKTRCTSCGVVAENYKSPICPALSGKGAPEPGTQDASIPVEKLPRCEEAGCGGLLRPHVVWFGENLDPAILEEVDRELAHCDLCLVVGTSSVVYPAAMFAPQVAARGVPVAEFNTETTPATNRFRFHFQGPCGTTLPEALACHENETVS
miR122 inh: inhibitors of miR-122 in Huh7 cells. Huh7 miR-122 Renilla luciferase sensor, 48 h; neutral wells = 0, positive control = 100. activation (reporter increase), % at 12.5 µM. 340,000 compounds, 0.3% hits;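 active = mean replicate activation score at least 90 and every replicate individually at or above 90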;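 also: higher luciferase means less miR-122 activity so hits act as miR-122 inhibitors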
S100A4 MyoIIA: S100A4-myosin IIA interaction inhibition. S100A4/TAMRA-MyoIIA peptide fluorescence polarization. inhibition, % at 10.7 µM. 360,000 compounds, 0.14% hits;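 active = mean inhibition of at least 70% across replicates, with every replicate also reaching that level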
Target sequence (P26447 whole entry, looked up): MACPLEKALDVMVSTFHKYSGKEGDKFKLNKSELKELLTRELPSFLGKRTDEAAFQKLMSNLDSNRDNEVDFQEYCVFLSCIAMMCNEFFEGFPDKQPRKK
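Material: S100A4 monomer protein / Buffer or medium: 50 mM HEPES pH 7.2, 10 mM CaCl2, 100 mM KCl / Times: 5 min incubation before reading / Benchmarks: neutral control DMSO, positive control TFP / Reagent: labelled myosin peptide probe, 5 nM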
Active calls of the source: *; [ ] = remark or other dose. In the library only some 2.5% were active in any assay of this set; here they are far more common.

How did COc1ccc(NC(=O)N2CC(=O)N3[C@H](C2)[C@@H](c2ccc(C4=CCCC4)cc2)[C@@H]3CO)cc1 do in these assays?
E-sel inducer: 1; SIRT5 inh: 2; S100A4 MyoIIA: -10

Results for COc1ccc(NC(=O)c2nc[nH]c2C(=O)N(C)CCO)cc1 ?
FGF22 binding: 43*; E-sel inducer: 0; miR122 inh: 3; S100A4 MyoIIA: -1

What do the screens show for `COc1cc(C(=O)Nc2nc3ccc(C)cc3s2)ccc1OCc1c(C)noc1C`?
miR122 inh: 6

How did N#CCCn1cc(C(=O)NCc2ccccc2)c(-c2cccs2)n1 do in these assays?
FGF22 binding: 43*; E-sel inducer: 0; SIRT5 inh: -3; miR122 inh: 1; S100A4 MyoIIA: -3

What do the screens show for `COc1ccc(-n2nc(C(=O)NCC(=O)NCC3COc4ccccc4O3)c3ccccc3c2=O)c(OC)c1` (stereo not given)?
FGF22 binding: 44*; SIRT5 inh: -4; miR122 inh: -2; S100A4 MyoIIA: -4

What do the screens show for `COC(=O)c1cn(CC(=O)N2CCC3(CC2)C(=O)NCN3c2ccccc2)nn1`?
FGF22 binding: 0; SIRT5 inh: -3; S100A4 MyoIIA: -28

Results for COc1ccc(NC(=O)c2cc(S(=O)(=O)N3CCCCC3)c[nH]2)cc1 ?
FGF22 binding: 0; E-sel inducer: 111*; miR122 inh: 40; S100A4 MyoIIA: 1

How did CCOC(=O)CSC1=C(C#N)C(c2ccc(C)s2)CC(=O)N1 (stereo not given) do in these assays?
FGF22 binding: 0; SIRT5 inh: -4; miR122 inh: 28; S100A4 MyoIIA: 9

Results for COc1ccc(NC(=O)CCCn2c(=S)[nH]c3ccccc3c2=O)cc1 ?
FGF22 binding: 0; E-sel inducer: 90*; SIRT5 inh: -1; miR122 inh: 4; S100A4 MyoIIA: 3

What do the screens show for `C[C@@H]1CN([C@@H](C)CO)C(=O)c2cc(NS(=O)(=O)c3ccc(F)cc3)ccc2O[C@@H](C)CCCCO[C@@H]1CN(C)Cc1ccc(C(F)(F)F)cc1`?
FGF22 binding: 0; E-sel inducer: 0; SIRT5 inh: -3; miR122 inh: -7[16.7 µM]; S100A4 MyoIIA: 6

Results for O=C1N=c2ccccc2=C1c1sc(=S)n(-c2ccc(O)cc2)c1O ?
FGF22 binding: 0; E-sel inducer: 2; SIRT5 inh: -9; miR122 inh: 6; S100A4 MyoIIA: 5

How did O=C(N/N=C\c1ccc([N+](=O)[O-])o1)c1cncc(Br)c1 do in these assays?
FGF22 binding: 0; E-sel inducer: 0; SIRT5 inh: 21*; S100A4 MyoIIA: -1

Results for CC(=O)N(C)C[C@@H]1Oc2ncc(-c3cncnc3)cc2C(=O)N([C@H](C)CO)C[C@@H]1C ?
FGF22 binding: 0; E-sel inducer: 0; SIRT5 inh: -2; miR122 inh: -6[16.7 µM]; S100A4 MyoIIA: 0

Results for COC(=O)c1ccc(/C=N/OCC(=O)NC2CCCCCCC2)cc1 ?
miR122 inh: 163*

How did Cc1ccc(C2=NN(S(=O)(=O)c3ccccc3)C(c3ccccc3O)C2)cc1 (stereo not given) do in these assays?
FGF22 binding: 44*; SIRT5 inh: -2; S100A4 MyoIIA: 6

What do the screens show for `CCOc1ccc(N(CC(=O)NCC2CCCO2)C(=O)CCC(=O)Nc2nccs2)cc1` (stereo not given)?
FGF22 binding: 0; SIRT5 inh: 17*; miR122 inh: 22; S100A4 MyoIIA: 0

Results for COc1ccc(NC(=O)Nc2ccc3c(c2)C(=O)N([C@H](C)CO)C[C@@H](C)[C@H](CN(C)C(=O)Nc2ccc4c(c2)OCO4)O3)cc1 ?
FGF22 binding: 0; E-sel inducer: -3; miR122 inh: -14[16.7 µM]

What do the screens show for `CS(=O)(=O)N1CCc2cc(S(=O)(=O)Nc3ccc4c(c3)OCCO4)ccc21`?
FGF22 binding: 0; SIRT5 inh: -1; miR122 inh: 82; S100A4 MyoIIA: -2

Results for C[C@@H]1CN([C@H](C)CO)C(=O)Cc2cc(NS(=O)(=O)c3ccc(F)cc3)ccc2O[C@@H]1CN(C)S(=O)(=O)c1ccc(Cl)cc1 ?
FGF22 binding: 1; E-sel inducer: 69*; miR122 inh: 3[16.7 µM]

Results for COc1ccccc1/C=C/c1nc(S(=O)(=O)c2ccccc2)c(N2CCC(C(N)=O)CC2)o1 ?
FGF22 binding: 0; SIRT5 inh: 17*; S100A4 MyoIIA: -9

How did C[C@@H]1CN([C@@H](C)CO)C(=O)Cc2cc(NC(=O)NC3CCCCC3)ccc2O[C@H]1CN(C)C(=O)Nc1ccc2c(c1)OCO2 do in these assays?
FGF22 binding: 0; E-sel inducer: 28*; SIRT5 inh: -1; miR122 inh: 4[16.7 µM]; S100A4 MyoIIA: 17

Results for C[C@@H]1CN([C@@H](C)CO)C(=O)c2cc(NS(=O)(=O)c3ccc(Cl)cc3)ccc2O[C@@H](C)CCCCO[C@@H]1CN(C)Cc1ccc(C(F)(F)F)cc1 ?
FGF22 binding: 0; E-sel inducer: 0; SIRT5 inh: 18*; miR122 inh: -2[16.7 µM]; S100A4 MyoIIA: 16

How did COc1ccc(NC(=O)O[C@@H](c2ccc(OC)c(O)c2)[C@H](CCO)OC)cc1 do in these assays?
FGF22 binding: 0; SIRT5 inh: 3; S100A4 MyoIIA: -2

Results for COc1ccc(CN(C)C[C@H]2Oc3ccc(NC(=O)Nc4c(C)noc4C)cc3C(=O)N([C@@H](C)CO)C[C@H]2C)cc1 ?
FGF22 binding: 0; E-sel inducer: 239*; SIRT5 inh: -3; miR122 inh: 3[16.7 µM]; S100A4 MyoIIA: -2

What do the screens show for `O=C(C[C@@H]1CC[C@@H]2[C@H](COC[C@H](O)CN2C(=O)c2cccnc2)O1)NCc1ccc(Cl)cc1`?
FGF22 binding: -1; E-sel inducer: 0; SIRT5 inh: 10; miR122 inh: 5[16.7 µM]; S100A4 MyoIIA: 94*

How did O=C(NC1CCCCC1)NC12CC3CC(CC(C3)C1)C2 do in these assays?
FGF22 binding: 0; SIRT5 inh: -3; S100A4 MyoIIA: 2

How did O=C(c1ccc(N2CCCC2)c([N+](=O)[O-])c1)N1CCN(S(=O)(=O)c2ccccc2)CC1 do in these assays?
FGF22 binding: 0; E-sel inducer: 0; SIRT5 inh: 33*; miR122 inh: -8; S100A4 MyoIIA: -5

How did CCC(=O)N1[C@H](CO)[C@H](c2ccc(-c3ccccc3)cc2)[C@H]1CN(CC)C(C)=O do in these assays?
FGF22 binding: 0; E-sel inducer: 0; SIRT5 inh: 30*; miR122 inh: 21[16.7 µM]; S100A4 MyoIIA: 11

How did CO[C@H]1CN(C)C(=O)c2ccc(NC(=O)Nc3c(C)noc3C)cc2OC[C@H](C)N(C)C[C@@H]1C do in these assays?
FGF22 binding: 0; E-sel inducer: 0; SIRT5 inh: -2; S100A4 MyoIIA: -2

What do the screens show for `COc1ccc(CNC(=O)c2ccc(S(=O)(=O)N3CCOCC3)cc2)cc1`?
FGF22 binding: 78*; E-sel inducer: 0; SIRT5 inh: 1; S100A4 MyoIIA: -1

Results for Cc1nc(NC(=S)Nc2ccccc2)sc1C ?
FGF22 binding: 43*; SIRT5 inh: -3; S100A4 MyoIIA: 1

Results for O=C(N[C@@H](Cc1ccccc1)C(=O)NC1CC1)c1ccc(Cl)cc1 ?
FGF22 binding: 42; SIRT5 inh: 25*; miR122 inh: -5; S100A4 MyoIIA: -1

What do the screens show for `Cc1ccc(C)c(S(=O)(=O)N2CCCCC2CCNC(=O)C(=O)NCCc2ccco2)c1` (stereo not given)?
FGF22 binding: 0; E-sel inducer: 62*; SIRT5 inh: -4; S100A4 MyoIIA: -5

Screens deposited in PubChem BioAssay by Broad Institute.
